# Experimental data reported in ChEMBL document CHEMBL5058577, “EUbOPEN Chemogenomics Library 2 (Multiplex)” (2022).
# System: Fibroblast
# Experiment: Multiplex assay against human fibroblast
# Format: toxicity, cell-based
# Summary of the method: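 Four dyes were applied at seeding to live cells: Hoechst33342, BioTracker Green Microtubule Cytoskeleton Dye, MitoTracker Red and Annexin V Alexa Fluor 680. Imaging after compound addition used a CQ1 microscope at 37°C and 5% CO2. CellPathfinder machine-learning gating then sorted cells into Hoechst high-intensity objects or normal cells, normal cells into healthy, pyknosed or fragmented nuclei, and pyknosed cells into mitotic or apoptotic, with tubulin, mitochondrial-mass and membrane-permeability phenotypes given as per cents of healthy-nucleus cells.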
# [1] = 12 h, 1 µM, compound concentration 1 uM, replicate 1
# [2] = 12 h, 1 µM, compound concentration 1 uM, replicate 2
# [3] = 12 h, 10 µM, compound concentration 10 uM, replicate 1
# [4] = 12 h, 10 µM, compound concentration 10 uM, replicate 2
# [5] = 24 h, 1 µM, compound concentration 1 uM, replicate 1
# [6] = 24 h, 1 µM, compound concentration 1 uM, replicate 2
# [7] = 24 h, 10 µM, compound concentration 10 uM, replicate 1
# [8] = 24 h, 10 µM, compound concentration 10 uM, replicate 2
# [9] = 48 h, 1 µM, compound concentration 1 uM, replicate 1
# [10] = 48 h, 1 µM, compound concentration 1 uM, replicate 2
# [11] = 48 h, 10 µM, compound concentration 10 uM, replicate 1
# [12] = 48 h, 10 µM, compound concentration 10 uM, replicate 2
smiles,measurement,setting,value
COc1ccccc1N1CCN(C[C@@H](C(=O)NC(C)(C)C)c2ccccc2)CC1.Cl.Cl,Population Apoptotic (%),[1],43%
same,Population Fragmented Nuclei (%),[1],12%
same,Population Healthy Nuclei (%),[1],70%
same,Population Hoechst High Intensity Objects (%),[1],2%
same,Population Membrane Permeable-Phenotype (%),[1],0%
same,Population Mitochondria Different-Phenotype (%),[1],8%
same,Population Mitotic Cells (%),[1],56%
same,Population Normal (%),[1],97%
same,Population Pyknosed Nuclei (%),[1],16%
same,Population Tubulin-Different-Phenotype (%),[1],37%
same,Total Cell Count,[1],141
same,Population Apoptotic (%),[2],40%
same,Population Fragmented Nuclei (%),[2],25%
same,Population Healthy Nuclei (%),[2],43%
same,Population Hoechst High Intensity Objects (%),[2],5%
same,Population Mitochondria Different-Phenotype (%),[2],4%
same,Population Mitotic Cells (%),[2],60%
same,Population Normal (%),[2],94%
same,Population Pyknosed Nuclei (%),[2],30%
same,Population Tubulin-Different-Phenotype (%),[2],43%
same,Total Cell Count,[2],155
same,Population Apoptotic (%),[3],50%
same,Population Fragmented Nuclei (%),[3],20%
same,Population Healthy Nuclei (%),[3],59%
same,Population Hoechst High Intensity Objects (%),[3],5%
same,Population Membrane Permeable-Phenotype (%),[3],1%
same,Population Mitochondria Different-Phenotype (%),[3],20%
same,Population Mitotic Cells (%),[3],50%
same,Population Normal (%),[3],94%
same,Population Pyknosed Nuclei (%),[3],20%
same,Population Tubulin-Different-Phenotype (%),[3],66%
same,Total Cell Count,[3],134
same,Population Apoptotic (%),[4],48%
same,Population Fragmented Nuclei (%),[4],32%
same,Population Healthy Nuclei (%),[4],42%
same,Population Membrane Permeable-Phenotype (%),[4],6%
same,Population Mitochondria Different-Phenotype (%),[4],12%
same,Population Mitotic Cells (%),[4],51%
same,Population Pyknosed Nuclei (%),[4],24%
same,Population Tubulin-Different-Phenotype (%),[4],70%
same,Total Cell Count,[4],116
same,Population Apoptotic (%),[5],50%
same,Population Fragmented Nuclei (%),[5],12%
same,Population Healthy Nuclei (%),[5],73%
same,Population Hoechst High Intensity Objects (%),[5],2%
same,Population Membrane Permeable-Phenotype (%),[5],0%
same,Population Mitochondria Different-Phenotype (%),[5],15%
same,Population Mitotic Cells (%),[5],50%
same,Population Normal (%),[5],97%
same,Population Pyknosed Nuclei (%),[5],14%
same,Population Tubulin-Different-Phenotype (%),[5],32%
same,Total Cell Count,[5],143
same,Population Fragmented Nuclei (%),[6],24%
same,Population Healthy Nuclei (%),[6],55%
same,Population Hoechst High Intensity Objects (%),[6],3%
same,Population Membrane Permeable-Phenotype (%),[6],8%
same,Population Mitochondria Different-Phenotype (%),[6],3%
same,Population Normal (%),[6],96%
same,Population Pyknosed Nuclei (%),[6],19%
same,Population Tubulin-Different-Phenotype (%),[6],50%
same,Total Cell Count,[6],151
same,Population Apoptotic (%),[7],83%
same,Population Fragmented Nuclei (%),[7],19%
same,Population Healthy Nuclei (%),[7],65%
same,Population Hoechst High Intensity Objects (%),[7],8%
same,Population Membrane Permeable-Phenotype (%),[7],0%
same,Population Mitochondria Different-Phenotype (%),[7],37%
same,Population Mitotic Cells (%),[7],16%
same,Population Normal (%),[7],91%
same,Population Pyknosed Nuclei (%),[7],14%
same,Population Tubulin-Different-Phenotype (%),[7],63%
same,Total Cell Count,[7],132
same,Population Apoptotic (%),[8],40%
same,Population Fragmented Nuclei (%),[8],39%
same,Population Healthy Nuclei (%),[8],41%
same,Population Hoechst High Intensity Objects (%),[8],3%
same,Population Membrane Permeable-Phenotype (%),[8],8%
same,Population Mitochondria Different-Phenotype (%),[8],8%
same,Population Mitotic Cells (%),[8],59%
same,Population Normal (%),[8],96%
same,Population Pyknosed Nuclei (%),[8],19%
same,Population Tubulin-Different-Phenotype (%),[8],76%
same,Total Cell Count,[8],116
same,Population Apoptotic (%),[9],84%
same,Population Fragmented Nuclei (%),[9],18%
same,Population Healthy Nuclei (%),[9],71%
same,Population Hoechst High Intensity Objects (%),[9],5%
same,Population Membrane Permeable-Phenotype (%),[9],1%
same,Population Mitochondria Different-Phenotype (%),[9],12%
same,Population Mitotic Cells (%),[9],15%
same,Population Normal (%),[9],94%
same,Population Pyknosed Nuclei (%),[9],10%
same,Population Tubulin-Different-Phenotype (%),[9],34%
same,Total Cell Count,[9],138
same,Population Apoptotic (%),[10],60%
same,Population Fragmented Nuclei (%),[10],31%
same,Population Healthy Nuclei (%),[10],52%
same,Population Membrane Permeable-Phenotype (%),[10],5%
same,Population Mitochondria Different-Phenotype (%),[10],5%
same,Population Mitotic Cells (%),[10],40%
same,Population Pyknosed Nuclei (%),[10],15%
same,Population Tubulin-Different-Phenotype (%),[10],56%
same,Total Cell Count,[10],171
same,Population Apoptotic (%),[11],84%
same,Population Fragmented Nuclei (%),[11],18%
same,Population Healthy Nuclei (%),[11],63%
same,Population Hoechst High Intensity Objects (%),[11],14%
same,Population Membrane Permeable-Phenotype (%),[11],0%
same,Population Mitochondria Different-Phenotype (%),[11],34%
same,Population Mitotic Cells (%),[11],15%
same,Population Normal (%),[11],85%
same,Population Pyknosed Nuclei (%),[11],18%
same,Population Tubulin-Different-Phenotype (%),[11],65%
same,Total Cell Count,[11],122
same,Population Apoptotic (%),[12],44%
same,Population Fragmented Nuclei (%),[12],50%
same,Population Healthy Nuclei (%),[12],41%
same,Population Hoechst High Intensity Objects (%),[12],3%
same,Population Membrane Permeable-Phenotype (%),[12],8%
same,Population Mitochondria Different-Phenotype (%),[12],8%
same,Population Mitotic Cells (%),[12],55%
same,Population Normal (%),[12],96%
same,Population Pyknosed Nuclei (%),[12],7%
same,Population Tubulin-Different-Phenotype (%),[12],67%
